Results as given in ChEMBL document CHEMBL3784986, “Discovery and Characterization of Biased Allosteric Agonists of the Chemokine Receptor CXCR3” (J Med Chem, 2016).
Activity calls are given as the source filed them. The calls are words filed in the database; no cut-off is given here.

Tests used:
[1] = target: T1, C-X-C chemokine receptor type 3 (Homo sapiens) (UniProt P49682); assay: Positive allosteric modulation of human CXCR3 expressed in HEK293T cell membranes after 30 mins by [35S]GTPgammaS incorporation assay relative to CXCL11; format: functional; settings: HEK-293T
T1 sequence (whole entry): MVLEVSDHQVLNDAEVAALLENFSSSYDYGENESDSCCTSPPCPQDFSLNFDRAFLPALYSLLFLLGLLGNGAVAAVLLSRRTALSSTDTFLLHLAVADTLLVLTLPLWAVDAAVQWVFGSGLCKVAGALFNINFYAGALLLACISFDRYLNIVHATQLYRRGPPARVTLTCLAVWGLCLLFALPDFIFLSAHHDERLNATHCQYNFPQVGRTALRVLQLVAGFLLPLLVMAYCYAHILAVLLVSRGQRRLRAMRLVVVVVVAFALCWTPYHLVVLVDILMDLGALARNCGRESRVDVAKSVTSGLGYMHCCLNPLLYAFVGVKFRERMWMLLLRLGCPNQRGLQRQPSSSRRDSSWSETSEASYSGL
Method in brief: (§1)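 Membranes from HEK293 cells stably expressing CXCR3 (30 µg/mL protein) in 20 mM HEPES, 10 mM MgCl2, 100 mM NaCl, 100 mg/L saponin, pH 7.4. Compound plus 1 µM GDP preincubated 30 min at 37 °C, then 0.10 nM [35S]GTPγS added for 30 min at 37 °C. Filtered on GF/B and counted. Efficacy expressed as % of CXCL11. Three experiments in triplicate, pEC50 by nonlinear regression.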

[2] = target: T1, C-X-C chemokine receptor type 3 (Homo sapiens); assay: Positive allosteric modulation of ProLink2-tagged wild type CXCR3 (unknown origin) expressed in HEK293T cells assessed as beta-arrestin-2 recruitment incubated for 4 hrs by chemiluminescence-based microplate reader method relative to CXCL11; format: cell-based; settings: HEK-293T
Method in brief: (§2)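 HEK293 cells stably expressing β-gal enzyme acceptor, transiently transfected with PK1- or PK2-tagged wild-type CXCR3, 2000 cells/well, grown overnight at 37 °C. Compounds or CXCL11 in PBS pH 7.4 with 0.20% BSA added for 4 h. Detection mix 60 min at room temperature, then chemiluminescence read. Efficacy expressed as % of CXCL11 effect. Two to three experiments in triplicate.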

[3] = target: T1, C-X-C chemokine receptor type 3 (Homo sapiens); assay: Positive allosteric modulation of ProLink1-tagged wild type CXCR3 (unknown origin) expressed in HEK293T cells assessed as beta-arrestin-2 recruitment incubated for 4 hrs by chemiluminescence-based microplate reader method relative to CXCL11; format: cell-based; settings: HEK-293T; method in brief: as §2
[4] = target: T1, C-X-C chemokine receptor type 3 (Homo sapiens); assay: Positive allosteric modulation of human CXCR3 expressed in HEK293T cell membranes after 30 mins by [35S]GTPgammaS incorporation assay; format: functional; settings: HEK-293T; method in brief: as §1
[5] = target: T1, C-X-C chemokine receptor type 3 (Homo sapiens); assay: Inhibition of CXCL11-mediated activation of human CXCR3 expressed in HEK cells; format: cell-based; settings: HEK293
[6] = target: T1, C-X-C chemokine receptor type 3 (Homo sapiens); assay: Inhibition of CXCL10-mediated activation of human CXCR3 expressed in HEK cells; format: cell-based; settings: HEK293
[7] = target: T1, C-X-C chemokine receptor type 3 (Homo sapiens); assay: Positive allosteric modulation of ProLink1-tagged wild type CXCR3 (unknown origin) expressed in HEK293T cells assessed as beta-arrestin-2 recruitment incubated for 4 hrs by chemiluminescence-based microplate reader method; format: cell-based; settings: HEK-293T; method in brief: as §2
[8] = Cytotoxicity against HEK293T cells expressing CXCR3 at 10 uM incubated overnight by ApoTox-Glo Triplex assay; format: cell-based; settings: human, hek-293t
Method in brief: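 10,000 HEK293T cells stably expressing CXCR3 incubated overnight with compound at 10 µM. ApoTox-Glo triplex. Viability read by fluorescence at 400Ex/505Em (GF-AFC) and cytotoxicity at 485Ex/520Em (bis-AAF-R110), each after a 30 min reagent step. Caspase-3/7 luminescence then read after a further 30 min.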

Row | SMILES | Efficacy [1] | Efficacy [2] | Efficacy [3] | pEC50 [4] | inhibition [5] | inhibition [6] | pEC50 [7] | Activity [8] | Activity [4]
1 | CC(C)(C)OC(=O)NCCCC[C@@H](NC(=O)[C@@H]1Cc2ccccc2CN1C(=O)CCC(=O)c1ccccc1)C(=O)NCC(c1ccccc1)c1ccccc1 | 33% | 30% | 36% |  |  |  |  |  | 
2 | CC(C)(C)OC(=O)N[C@@H](CCCCNC(=O)[C@@H]1Cc2ccccc2CN1C(=O)CCC(=O)N1CCCCC1)C(=O)NCC(c1ccccc1)c1ccccc1 | inactive |  | inactive | inactive | inactive | inactive | inactive |  | 
3 | CC(=O)CCC(=O)N1Cc2ccccc2C[C@H]1C(=O)NCCCC[C@H](NC(=O)OC(C)(C)C)C(=O)NCC(c1ccccc1)c1ccccc1 | inactive | 63% | 34% | inactive | inactive | inactive |  | Non-toxic | 
4 | CC(C)(C)OC(=O)N[C@@H](CCCCNC(=O)[C@@H]1Cc2ccccc2CN1C(=O)CCC(=O)c1ccc(S(C)(=O)=O)cc1)C(=O)NCC(c1ccccc1)c1ccccc1 | 25% |  | inactive |  | inactive | inactive | inactive | Non-toxic | 
5 | CC(C)(C)OC(=O)N[C@@H](CCCCNC(=O)[C@@H]1Cc2ccccc2CN1C(=O)CCc1ccccc1)C(=O)NCC(c1ccccc1)c1ccccc1 | 30% | 29% | 19% |  | inactive | inactive |  | Non-toxic | 
6 | CC(C)(C)OC(=O)N[C@@H](CCCCNC(=O)[C@@H]1Cc2ccccc2CN1C(=O)CCC(=O)c1ccc(F)cc1)C(=O)NCC(c1ccccc1)c1ccccc1 | 20% |  | inactive |  | inactive | inactive | inactive | Non-toxic | 
7 | NCCCC[C@H](NC(=O)[C@@H]1Cc2ccccc2CN1C(=O)CCC(=O)c1ccccc1)C(=O)NCC(c1ccccc1)c1ccccc1.O=C(O)C(F)(F)F | 109% |  | 139% |  |  |  |  | Non-toxic | Dose-dependent effect
8 | N[C@@H](CCCCNC(=O)[C@@H]1Cc2ccccc2CN1)C(=O)NCC(c1ccccc1)c1ccccc1 | 40% | 85% | 14% |  | inactive | inactive |  |  | 
9 | N[C@@H](CCCCNC(=O)[C@@H]1Cc2ccccc2CN1C(=O)CCC(=O)c1ccccc1)C(=O)NCC(c1ccccc1)c1ccccc1 | inactive | 27% | 17% | inactive | inactive | inactive |  |  | 
10 | N[C@@H](CCCCNC(=O)[C@@H]1Cc2ccccc2CN1C(=O)CCCC(=O)c1ccccc1)C(=O)NCC(c1ccccc1)c1ccccc1 | inactive | 91% | 20% | inactive | inactive | inactive |  |  | 
11 | CC(C)(C)OC(=O)N[C@@H](CCCCNC(=O)[C@@H]1Cc2ccccc2CN1C(=O)CCC(=O)c1cccs1)C(=O)NCC(c1ccccc1)c1ccccc1 | inactive |  | inactive | inactive | inactive | inactive | inactive |  | 
12 | CC(C)(C)OC(=O)N[C@H](CCCCNC(=O)[C@@H]1Cc2ccccc2CN1C(=O)CCC(=O)c1ccccc1)C(=O)NCC(c1ccccc1)c1ccccc1 | inactive | 88% | 16% | inactive | inactive | inactive |  | Non-toxic | 
13 | CN1CCN(C(=O)CCC(=O)N2Cc3ccccc3C[C@H]2C(=O)NCCCC[C@H](NC(=O)OC(C)(C)C)C(=O)NCC(c2ccccc2)c2ccccc2)CC1 | inactive |  | inactive | inactive | inactive | inactive | inactive |  | 
14 | N[C@H](CCCCNC(=O)[C@@H]1Cc2ccccc2CN1C(=O)CCC(=O)c1ccccc1)C(=O)NCC(c1ccccc1)c1ccccc1 | 25% | 79% | 28% |  | inactive | inactive |  |  | 
15 | CC(C)(C)OC(=O)N[C@@H](CCCCNC(=O)[C@@H]1Cc2ccccc2CN1C(=O)CCC(=O)c1ccco1)C(=O)NCC(c1ccccc1)c1ccccc1 | inactive |  | inactive | inactive | inactive | inactive | inactive |  | 
16 | NCCCC[C@@H](NC(=O)[C@@H]1Cc2ccccc2CN1C(=O)CCC(=O)c1ccccc1)C(=O)NCC(c1ccccc1)c1ccccc1 | 85% | 198% | 108% |  |  |  |  |  | 
17 | CC(C)(C)OC(=O)N[C@@H](CCCCNC(=O)[C@@H]1Cc2ccccc2CN1C(=O)CCCc1ccccc1)C(=O)NCC(c1ccccc1)c1ccccc1 | 29% |  | inactive |  | inactive | inactive | inactive | Non-toxic | 
18 | CC(C)(C)OC(=O)NCCCC[C@H](NC(=O)OCc1ccccc1)C(=O)NCC(c1ccccc1)c1ccccc1 |  |  |  |  |  |  |  | Non-toxic | 
19 | CC(C)(C)OC(=O)N[C@@H](CCCCNC(=O)[C@@H]1Cc2ccccc2CN1C(=O)CCC(=O)N1CCOCC1)C(=O)NCC(c1ccccc1)c1ccccc1 | inactive |  | inactive | inactive | inactive | inactive | inactive |  | 
20 | CC(C)(C)OC(=O)N[C@H](CCCCNC(=O)[C@@H]1Cc2ccccc2CN1)C(=O)NCC(c1ccccc1)c1ccccc1 |  |  |  |  | inactive | inactive |  | Non-toxic | 
21 | COc1ccc(C(=O)CCC(=O)N2Cc3ccccc3C[C@H]2C(=O)NCCCC[C@H](NC(=O)OC(C)(C)C)C(=O)NCC(c2ccccc2)c2ccccc2)cc1OC | 18% |  | inactive |  | inactive | inactive | inactive | Non-toxic | 
22 | CC(C)(C)OC(=O)N[C@@H](CCCCNC(=O)[C@@H]1Cc2ccccc2CN1C(=O)CCCC(=O)c1ccccc1)C(=O)NCC(c1ccccc1)c1ccccc1 | inactive | 56% | 20% | inactive | inactive | inactive |  | Non-toxic | 
23 | CC(C)(C)OC(=O)N[C@@H](CCCCNC(=O)[C@@H]1Cc2ccccc2CN1)C(=O)NCC(c1ccccc1)c1ccccc1 | 34% | 79% | 31% |  | inactive | inactive |  | Non-toxic | 
